The source of these data is ChEMBL document CHEMBL4033799, “Stable and Long-Lasting, Novel Bicyclic Peptide Plasma Kallikrein Inhibitors for the Treatment of Diabetic Macular Edema” (J Med Chem, 2018).

A value given as a limit tells only on which side of the number the result lay.

One experiment concerns the target T1, Kallikrein-5 (Homo sapiens, UniProt Q9Y337).
T1 sequence (Q9Y337 whole entry): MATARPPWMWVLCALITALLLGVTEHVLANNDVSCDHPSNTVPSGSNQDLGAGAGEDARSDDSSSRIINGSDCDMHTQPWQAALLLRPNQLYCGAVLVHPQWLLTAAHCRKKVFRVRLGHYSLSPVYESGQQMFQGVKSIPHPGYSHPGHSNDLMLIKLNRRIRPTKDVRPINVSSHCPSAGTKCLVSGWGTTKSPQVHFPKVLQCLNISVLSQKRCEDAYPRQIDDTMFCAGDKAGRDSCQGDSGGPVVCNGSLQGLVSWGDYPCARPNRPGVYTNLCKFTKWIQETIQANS
Description: Inhibition of recombinant human C-terminal 10His-tagged KLK5 (67 to 293 residues) expressed in mouse NS0 cells using fluorogenic Boc-VPR-AMC peptide as substrate after 5 mins by fluorescence based assay. In short, it runs like this: (§1)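 Human serine proteases were assayed with substrates and conditions set by each supplier's recommendations. Peptides were first screened at 50 μM. Where inhibition was detected, Ki was determined from activity across peptide concentrations using a tight-binding rate equation.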

The next experiment has as its target T2, Coagulation factor XII (Homo sapiens, UniProt P00748).
T2 sequence (P00748 whole entry): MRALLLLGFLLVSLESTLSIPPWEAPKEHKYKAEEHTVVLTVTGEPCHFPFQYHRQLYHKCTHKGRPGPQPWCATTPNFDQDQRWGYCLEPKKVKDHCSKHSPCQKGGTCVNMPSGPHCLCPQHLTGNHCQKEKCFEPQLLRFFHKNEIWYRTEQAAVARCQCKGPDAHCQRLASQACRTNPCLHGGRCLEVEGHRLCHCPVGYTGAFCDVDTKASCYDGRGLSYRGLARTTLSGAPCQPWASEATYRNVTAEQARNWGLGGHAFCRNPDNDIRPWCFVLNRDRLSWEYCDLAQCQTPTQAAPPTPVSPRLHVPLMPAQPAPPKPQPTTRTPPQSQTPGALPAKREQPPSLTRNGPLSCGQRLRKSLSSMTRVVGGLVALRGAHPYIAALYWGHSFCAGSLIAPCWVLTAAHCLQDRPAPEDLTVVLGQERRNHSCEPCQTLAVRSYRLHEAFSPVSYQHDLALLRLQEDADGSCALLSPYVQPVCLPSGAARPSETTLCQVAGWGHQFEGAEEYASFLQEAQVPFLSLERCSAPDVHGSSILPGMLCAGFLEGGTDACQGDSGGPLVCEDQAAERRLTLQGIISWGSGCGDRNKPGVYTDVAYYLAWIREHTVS
Description: Inhibition of human factor 12a using fluorogenic peptide as substrate by fluorescence based assay. The essentials: as §1

Experiment [1] addresses T3, Suppressor of tumorigenicity 14 protein (Homo sapiens, UniProt Q9Y5Y6).
T3 sequence (Q9Y5Y6 whole entry): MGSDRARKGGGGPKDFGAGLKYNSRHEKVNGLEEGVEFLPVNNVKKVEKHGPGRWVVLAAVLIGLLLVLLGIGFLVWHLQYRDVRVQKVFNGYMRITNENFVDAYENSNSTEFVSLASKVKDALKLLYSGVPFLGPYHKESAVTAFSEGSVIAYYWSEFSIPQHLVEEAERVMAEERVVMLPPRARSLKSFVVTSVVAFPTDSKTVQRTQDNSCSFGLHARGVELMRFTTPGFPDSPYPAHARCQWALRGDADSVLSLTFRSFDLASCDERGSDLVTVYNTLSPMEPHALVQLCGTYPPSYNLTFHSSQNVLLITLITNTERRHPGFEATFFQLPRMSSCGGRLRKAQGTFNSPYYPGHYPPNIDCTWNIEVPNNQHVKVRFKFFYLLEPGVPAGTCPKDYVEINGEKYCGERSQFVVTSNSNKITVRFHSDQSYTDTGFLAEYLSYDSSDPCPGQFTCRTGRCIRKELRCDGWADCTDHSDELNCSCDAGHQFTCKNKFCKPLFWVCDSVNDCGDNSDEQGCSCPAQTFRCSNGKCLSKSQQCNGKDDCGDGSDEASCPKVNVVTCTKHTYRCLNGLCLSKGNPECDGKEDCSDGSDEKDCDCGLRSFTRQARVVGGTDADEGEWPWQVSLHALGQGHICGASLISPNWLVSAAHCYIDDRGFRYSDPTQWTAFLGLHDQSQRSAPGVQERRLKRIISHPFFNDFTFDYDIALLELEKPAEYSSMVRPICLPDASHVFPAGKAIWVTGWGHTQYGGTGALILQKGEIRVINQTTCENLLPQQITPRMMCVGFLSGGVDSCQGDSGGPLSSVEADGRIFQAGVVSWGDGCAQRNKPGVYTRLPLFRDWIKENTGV
The experiment can be described thus: Inhibition of recombinant human N-terminal 6His-tagged matriptase catalytic domain (596 to 855 residues) expressed in Escherichia coli using fluorogenic Boc-QAR-AMC peptide as substrate after 5 mins by fluorescence based assay. In short, it runs like this: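 Panel of human serine proteases. Substrates and assay conditions followed each supplier's recommendations. Peptides were first screened at 50 μM. Where inhibition was detectable, hydrolytic activity was measured across a range of peptide concentrations. Ki was obtained by fitting to the tight-binding inhibitor rate equation.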

A further experiment has as its target Kallikrein-1 (Homo sapiens, UniProt P06870). The experiment can be described thus: Inhibition of recombinant human C-terminal His-tagged KLK1 (1 to 262 residues) expressed in HEK293 cells using fluorogenic PFR-AMC peptide as substrate by fluorescence based assay. The essentials:
as §1

The next experiment has as its target T4, Coagulation factor VII (Homo sapiens, UniProt P08709).
T4 sequence (P08709 whole entry): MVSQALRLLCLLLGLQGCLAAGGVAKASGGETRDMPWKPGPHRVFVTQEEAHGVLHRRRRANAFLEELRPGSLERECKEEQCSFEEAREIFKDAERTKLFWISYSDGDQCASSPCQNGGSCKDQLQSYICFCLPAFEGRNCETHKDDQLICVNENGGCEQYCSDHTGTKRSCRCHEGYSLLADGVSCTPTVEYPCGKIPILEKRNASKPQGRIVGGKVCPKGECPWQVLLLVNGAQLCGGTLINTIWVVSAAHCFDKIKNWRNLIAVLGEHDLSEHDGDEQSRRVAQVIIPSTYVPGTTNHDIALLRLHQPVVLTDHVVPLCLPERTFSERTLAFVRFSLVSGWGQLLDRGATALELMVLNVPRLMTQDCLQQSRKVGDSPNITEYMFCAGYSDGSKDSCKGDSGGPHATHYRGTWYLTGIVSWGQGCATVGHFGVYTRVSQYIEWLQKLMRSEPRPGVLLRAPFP
The experiment can be described thus: Inhibition of human factor 7a using fluorogenic peptide as substrate by fluorescence based assay. In short, it runs like this: as §1

For a further experiment, the target named is Coagulation factor XI (Homo sapiens, UniProt P03951). Description: Inhibition of human factor 11a using fluorogenic peptide as substrate by fluorescence based assay. In short, it runs like this: as §1
A short description of experiment [2]: Inhibition of dog plasma kallikrein using fluorogenic H-Pro-Phe-Arg-AMC peptide as substrate preincubated for 15 mins followed by substrate addition measured by fluorescence-based assay. The settings on record: read-out: Ki(app).

Kallikrein-1, sequence (P06870 whole entry, the tested form may be a part): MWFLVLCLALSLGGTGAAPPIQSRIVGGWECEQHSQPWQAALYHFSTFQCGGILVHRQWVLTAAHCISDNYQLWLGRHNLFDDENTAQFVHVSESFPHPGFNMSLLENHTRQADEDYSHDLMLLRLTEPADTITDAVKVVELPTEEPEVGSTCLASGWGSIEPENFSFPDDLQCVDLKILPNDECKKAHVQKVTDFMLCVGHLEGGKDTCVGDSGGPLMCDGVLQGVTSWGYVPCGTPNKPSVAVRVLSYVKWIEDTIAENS
Coagulation factor XI, sequence (P03951 19-387 limits assumed): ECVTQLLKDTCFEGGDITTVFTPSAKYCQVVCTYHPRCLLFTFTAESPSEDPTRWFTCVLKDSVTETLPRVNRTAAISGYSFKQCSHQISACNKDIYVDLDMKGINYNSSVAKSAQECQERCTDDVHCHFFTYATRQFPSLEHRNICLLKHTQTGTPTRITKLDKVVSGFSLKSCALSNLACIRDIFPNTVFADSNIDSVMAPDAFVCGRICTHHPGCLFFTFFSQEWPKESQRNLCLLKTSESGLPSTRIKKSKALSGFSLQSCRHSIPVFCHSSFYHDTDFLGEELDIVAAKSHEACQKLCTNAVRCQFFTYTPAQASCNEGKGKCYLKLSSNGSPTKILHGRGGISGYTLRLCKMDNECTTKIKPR
Coagulation factor XI, sequence (P03951 388-625 limits assumed): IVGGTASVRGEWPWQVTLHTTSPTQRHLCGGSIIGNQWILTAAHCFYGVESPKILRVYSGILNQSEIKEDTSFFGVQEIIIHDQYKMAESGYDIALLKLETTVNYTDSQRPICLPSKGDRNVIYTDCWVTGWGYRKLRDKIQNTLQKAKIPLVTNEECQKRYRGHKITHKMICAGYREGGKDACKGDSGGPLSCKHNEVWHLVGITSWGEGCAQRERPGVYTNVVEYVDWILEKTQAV

In the case of `CC(=O)N[C@H]1CSCc2cc3cc(c2)CSC[C@H](NC(=O)[C@H](CCCCNC(=N)N)NC(=O)[C@H](Cc2ccc(O)cc2)NC(=O)[C@@H]2CCN2C(=O)[C@H](Cc2ccccc2)NC(=O)[C@H](CO)NC1=O)C(=O)N[C@@H](C)CN[C@@H](Cc1cnc[nH]1)C(=O)N[C@@H](CCC(N)=O)C(=O)N[C@@H](CC(=O)O)C(=O)N[C@@H](CC(C)C)C(=O)N[C@H](C(=O)O)CSC3`, the Ki at Kallikrein-5 was > 50 µM; at Coagulation factor XII, > 50 µM; in experiment [1], 50 µM; on Kallikrein-1 (hek293) it was > 50 µM; at Coagulation factor VII, > 50 µM; at Coagulation factor XI, > 50 µM. The Ki in experiment [2] was 0.08 µM.
For `CC(=O)N[C@H]1CSCc2cc3cc(c2)CSC[C@H](C(=O)N[C@@H](C)C(=O)N(C)CC(=O)N(C)CC(=O)N(C)CC(=O)N[C@H](CCCNC(=N)N)C(=O)N[C@H](CCCNC(=N)N)C(=O)O)NC(=O)[C@H](CC(C)C)NC(=O)[C@@H]2CCCN2C(=O)[C@H](C)NC(=O)[C@H](CC(=O)O)NC(=O)[C@H](Cc2c[nH]c4ccccc24)NC(=O)[C@@H]2CCCN2C(=O)[C@H](CSC3)NC(=O)[C@H](Cc2c[nH]c3ccccc23)NC(=O)[C@@H]2CCCN2C(=O)[C@H](CC(N)=O)NC(=O)[C@H](Cc2c[nH]c3ccccc23)NC(=O)[C@H]([C@@H](C)O)NC(=O)[C@H](CC(N)=O)NC1=O`, the Ki was 50 µM on Kallikrein-5; > 50 µM on Coagulation factor XII; 40 µM in experiment [1]; > 50 µM on Kallikrein-1 (hek293); > 50 µM on Coagulation factor VII; > 50 µM at Coagulation factor XI. In experiment [2], the Ki was 0.5 µM.
Consider `CC[C@H](C)[C@@H]1NC(=O)[C@H](CC(=O)O)NC(=O)[C@@H]2CCCN2C(=O)[C@H](Cc2ccc(O)cc2)NC(=O)[C@H](Cc2ccc(O)cc2)NC(=O)[C@H](C(C)C)NC(=O)[C@@H]2CSCc3cc(cc(c3)CSC[C@@H](C(=O)N[C@@H](C)C(=O)N(C)CC(=O)N(C)CC(=O)N(C)CC(=O)N[C@H](CCCNC(=N)N)C(=O)N[C@H](CCCNC(=N)N)C(=O)O)NC1=O)CSC[C@H](NC(C)=O)C(=O)N[C@@H](CO)C(=O)N[C@@H](Cc1ccccc1)C(=O)N1CCC1C(=O)N[C@@H](Cc1ccc(O)cc1)C(=O)N[C@@H](CCCCNC(=N)N)C(=O)N2` (stereo partly specified), for which the Ki is 0.8 µM at Kallikrein-5; > 50 µM on Coagulation factor XII; 15 µM in experiment [1]; 50 µM on Kallikrein-1; > 50 µM at Coagulation factor VII; 0.5 µM at Coagulation factor XI. The Ki in experiment [2] came out at 0.022 µM.
